# Data reported in ChEMBL document CHEMBL3580637, “Selective Inhibition of Bacterial Topoisomerase I by alkynyl-bisbenzimidazoles” (Medchemcomm, 2014).
# The source made the active and inactive calls. No cut-off for these calls is given here.
# Tests used:
# [1] = biological target: T1, DNA topoisomerase 1 (Homo sapiens) (UniProt P11387); test: Inhibition of human DNA topoisomerase-1 using supercoiled pBAD-GFPuv plasmid DNA as substrate assessed as prevention of supercoiled DNA template from relaxation at 50 uM after 30 mins by agarose gel electrophoresis relative to control
# T1 sequence (whole entry): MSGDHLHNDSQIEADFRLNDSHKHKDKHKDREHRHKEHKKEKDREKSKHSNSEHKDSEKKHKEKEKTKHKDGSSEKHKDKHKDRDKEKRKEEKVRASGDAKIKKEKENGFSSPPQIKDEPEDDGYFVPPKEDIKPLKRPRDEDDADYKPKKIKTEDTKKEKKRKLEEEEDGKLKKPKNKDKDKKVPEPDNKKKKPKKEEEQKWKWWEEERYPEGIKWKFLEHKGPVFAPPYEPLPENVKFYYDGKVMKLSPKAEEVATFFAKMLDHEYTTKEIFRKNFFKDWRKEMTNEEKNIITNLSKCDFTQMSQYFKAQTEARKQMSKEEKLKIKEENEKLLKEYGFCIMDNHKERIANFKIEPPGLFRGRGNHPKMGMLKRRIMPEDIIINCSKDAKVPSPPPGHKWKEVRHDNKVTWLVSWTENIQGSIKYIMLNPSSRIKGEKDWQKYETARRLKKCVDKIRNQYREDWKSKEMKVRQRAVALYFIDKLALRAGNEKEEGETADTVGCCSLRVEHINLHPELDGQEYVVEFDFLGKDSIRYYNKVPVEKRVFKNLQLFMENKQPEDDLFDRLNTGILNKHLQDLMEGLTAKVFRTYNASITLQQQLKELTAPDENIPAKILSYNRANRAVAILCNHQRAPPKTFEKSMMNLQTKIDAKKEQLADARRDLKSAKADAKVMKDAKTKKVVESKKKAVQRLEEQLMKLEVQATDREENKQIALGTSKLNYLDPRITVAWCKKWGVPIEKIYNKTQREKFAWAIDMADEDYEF
# How it was run: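 Human topoisomerase I (2 units) was incubated with 250 ng supercoiled pBAD-GFPuv in 20 mM Tris-HCl pH 7.9, 50 mM KAc, 10 mM Mg(Ac)2, 1 mM DTT and 1 µg/ml BSA, with compound at 10 or 50 µM, for 30 min at 37 °C. After a phenol stop, DNA was resolved on 1% agarose without chloroquine beside a relaxed plasmid marker and stained with ethidium bromide.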
# Staphylococcus aureus [2] = test: Antibacterial activity against Staphylococcus aureus ATCC 29213 after 24 hrs by microbroth dilution method; type: functional; settings: ATCC 29213, 24 h
# How it was run: (§1)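 Organisms were grown to log phase in Mueller-Hinton broth at 37 °C with shaking. They were pelleted, resuspended in 0.85% saline to OD625 0.1, and dispensed at a final 5×10^5 CFU/mL per CLSI microbroth dilution. Plates were run in triplicate and incubated 24 h at 37 °C, then OD625 was read. MIC was the lowest concentration giving complete growth inhibition versus untreated controls.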
# Calf thymus DNA = test: Binding affinity to calf thymus DNA assessed as change in melting temperature relative to control; type: nucleic-acid assay; settings: Bos taurus
# Pseudomonas aeruginosa = test: Antibacterial activity against Pseudomonas aeruginosa ATCC 27853 after 24 hrs by microbroth dilution method; type: functional; settings: ATCC 27853, 24 h; how it was run: as §1
# [3] = Inhibition of Escherichia coli DNA topoisomerase-1 using supercoiled pBAD-GFPuv plasmid DNA as substrate assessed as prevention of supercoiled DNA template from relaxation after 15 mins by agarose gel electrophoresis
# [4] = Binding affinity to dA60.dT60 DNA (unknown origin) assessed as change in melting temperature at 10 uM by UV-Vis spectrophotometric analysis
# How it was run: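 Preformed dA60·dT60 duplex (equimolar strands heated 95 °C 15 min in 10 mM sodium cacodylate, 0.1 mM EDTA, 100 mM NaCl, pH 7.0, slowly cooled) at 1 µM duplex with 10 µM ligand (diluted from DMSO stock). Absorbance melting in 1 cm quartz cells, heating 0.2 °C/min, data every 1.0 °C; Tm shift versus ligand-free duplex.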
# [5] = biological target: T2, DNA gyrase (Escherichia coli) (UniProt P0AES6+P0AES4); test: Inhibition of Escherichia coli DNA gyrase using relaxed pBAD-GFPuv plasmid DNA as substrate at 1 to 50 uM after 30 mins by agarose gel electrophoresis; type: protein-complex assay
# Staphylococcus aureus [6] = test: Antibacterial activity against Staphylococcus aureus ATCC 33591 after 24 hrs by microbroth dilution method; type: functional; settings: ATCC 33591, 24 h; how it was run: as §1
# Escherichia coli [7] = test: Antibacterial activity against Escherichia coli ATCC 25922 after 24 hrs by microbroth dilution method; type: functional; settings: ATCC 25922, 24 h; how it was run: as §1
# Escherichia coli [8] = test: Antibacterial activity against Escherichia coli K-12 after 24 hrs by microbroth dilution method; type: functional; settings: K-12, 24 h; how it was run: as §1
# Enterococcus faecalis = test: Antibacterial activity against Enterococcus faecalis ATCC 29212 after 24 hrs by microbroth dilution method; type: functional; settings: ATCC 29212, 24 h; how it was run: as §1
# DU-145 = test: Cytotoxicity against human DU145 cells after 48 hrs by sulforhodamine B assay; type: cell-based; settings: DU-145, 48 h
# How it was run: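 DU145 cells were seeded and allowed 24 h to resume growth at 37 °C, 5% CO2. They were treated in triplicate at final 20, 10, 5, 2.5, 1.25, 0.625 and 0.0625 µM for 48 h, alongside untreated and media-only wells. Cells were fixed with cold TCA (16% final) and stained with sulforhodamine B in 1% acetic acid. Bound dye was solubilized in 10 mM Tris base and read at 560 nm to give IC50.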
# DNA topoisomerase 1 = biological target: T3, DNA topoisomerase 1 (Homo sapiens, UniProt P11387); test: Inhibition of human DNA topoisomerase-1 using supercoiled pBAD-GFPuv plasmid DNA as substrate assessed as prevention of supercoiled DNA template from relaxation after 30 mins by agarose gel electrophoresis
# T3 sequence (P11387 whole entry): T1 sequence (whole entry)
# How it was run: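 Compound at 5–50 µM final; 30 min at 37 °C, phenol stop. Read on 1% agarose/TAE gel with ethidium stain. IC50 = concentration at 50% (−) supercoiled DNA by densitometry; mean of ≥3 determinations.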
# [9] = Inhibition of Escherichia coli DNA topoisomerase-1 using supercoiled pBAD/Thio plasmid DNA as substrate assessed as prevention of supercoiled DNA from relaxation after 30 mins by agarose gel electrophoresis
# [10] = biological target: DNA topoisomerase 2-alpha (Homo sapiens, UniProt P11388); test: Inhibition of human DNA topoisomerase-2 using supercoiled pBAD-GFPuv plasmid DNA as substrate assessed as prevention of supercoiled DNA template from relaxation after 30 mins by agarose gel electrophoresis
# How it was run: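 Compound at 5–50 µM final; 30 min at 37 °C, phenol stop. Read on 1% agarose/TAE gel with ethidium stain. IC50 = concentration at 50% (−) supercoiled DNA by band intensity; mean of ≥3 determinations.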
# [11] = biological target: T2, DNA gyrase (Escherichia coli); test: Inhibition of Escherichia coli DNA gyrase using relaxed pBAD-GFPuv plasmid DNA as substrate at 1 to 10 uM after 30 mins by agarose gel electrophoresis; type: protein-complex assay
# Chain of DNA topoisomerase 2-alpha (P11388 whole entry): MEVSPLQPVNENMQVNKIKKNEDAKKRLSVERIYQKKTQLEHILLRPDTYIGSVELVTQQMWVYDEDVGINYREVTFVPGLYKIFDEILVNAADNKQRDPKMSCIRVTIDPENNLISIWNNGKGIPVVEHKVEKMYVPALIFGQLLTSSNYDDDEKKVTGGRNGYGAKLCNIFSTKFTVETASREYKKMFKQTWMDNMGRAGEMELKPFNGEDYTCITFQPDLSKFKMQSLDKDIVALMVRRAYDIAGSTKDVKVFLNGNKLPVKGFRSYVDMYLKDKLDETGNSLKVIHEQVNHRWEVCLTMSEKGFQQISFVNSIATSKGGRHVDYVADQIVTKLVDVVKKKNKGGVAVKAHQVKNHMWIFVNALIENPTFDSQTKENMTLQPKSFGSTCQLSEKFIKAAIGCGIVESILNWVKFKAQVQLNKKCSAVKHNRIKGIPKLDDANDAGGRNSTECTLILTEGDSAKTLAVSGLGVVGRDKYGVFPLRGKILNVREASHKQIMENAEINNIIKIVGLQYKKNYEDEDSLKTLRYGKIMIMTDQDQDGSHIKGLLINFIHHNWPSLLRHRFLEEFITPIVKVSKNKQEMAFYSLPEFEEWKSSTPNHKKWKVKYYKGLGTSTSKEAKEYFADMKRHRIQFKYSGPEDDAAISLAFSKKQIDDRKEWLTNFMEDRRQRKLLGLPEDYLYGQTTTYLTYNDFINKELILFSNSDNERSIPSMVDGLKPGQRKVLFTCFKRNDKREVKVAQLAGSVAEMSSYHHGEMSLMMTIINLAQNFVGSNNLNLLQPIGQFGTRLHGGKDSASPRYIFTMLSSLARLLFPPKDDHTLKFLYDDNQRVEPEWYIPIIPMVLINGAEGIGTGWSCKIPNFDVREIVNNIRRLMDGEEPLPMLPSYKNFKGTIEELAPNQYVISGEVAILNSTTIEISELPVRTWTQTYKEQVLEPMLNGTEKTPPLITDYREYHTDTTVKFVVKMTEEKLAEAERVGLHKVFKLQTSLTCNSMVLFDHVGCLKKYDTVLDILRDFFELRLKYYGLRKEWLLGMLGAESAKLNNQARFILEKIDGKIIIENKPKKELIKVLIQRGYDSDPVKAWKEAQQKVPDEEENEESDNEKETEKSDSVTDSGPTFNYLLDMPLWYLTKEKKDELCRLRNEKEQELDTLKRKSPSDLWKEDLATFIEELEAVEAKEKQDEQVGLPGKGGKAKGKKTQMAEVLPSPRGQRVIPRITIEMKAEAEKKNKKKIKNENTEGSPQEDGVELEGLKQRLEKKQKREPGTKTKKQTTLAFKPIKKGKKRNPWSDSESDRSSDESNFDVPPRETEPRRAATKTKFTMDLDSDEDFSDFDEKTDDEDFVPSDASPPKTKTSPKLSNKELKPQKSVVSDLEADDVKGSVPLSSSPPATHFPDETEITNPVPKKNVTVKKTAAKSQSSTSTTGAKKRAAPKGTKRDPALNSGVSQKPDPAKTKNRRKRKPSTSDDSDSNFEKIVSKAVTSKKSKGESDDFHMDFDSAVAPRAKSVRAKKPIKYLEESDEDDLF
SMILES,inhibition [1] [%],MIC (Staphylococcus aureus [2]) [µg/mL],ΔTm (Calf thymus DNA) [°C],MIC (Pseudomonas aeruginosa) [µg/mL],IC50 [3] [µM],ΔTm [4] [°C],inhibition [5],MIC (Staphylococcus aureus [6]) [µg/mL],MIC (Escherichia coli [7]) [µg/mL],MIC (Escherichia coli [8]) [µg/mL],MIC (Enterococcus faecalis) [µg/mL],IC50 (DU-145) [µM],IC50 (DNA topoisomerase 1) [µM],IC50 [9] [µM],IC50 [10] [µM],inhibition [11]
C#CCOCCCCOc1ccc(-c2nc3ccc(-c4nc5ccc(N6CCN(C)CC6)cc5[nH]4)cc3[nH]2)cc1,5,2,1,16,6.63,23.4,inactive,2,8,8,,,,,,
C#CCCCCCCCCCOc1ccc(-c2nc3ccc(-c4nc5ccc(N6CCN(C)CC6)cc5[nH]4)cc3[nH]2)cc1,5,,1,,2.47,8,inactive,,,8,16,> 10,,,,
C#CCCCCOc1ccc(-c2nc3ccc(-c4nc5ccc(N6CCN(C)CC6)cc5[nH]4)cc3[nH]2)cc1,5,2,1,16,4.57,20.9,inactive,2,8,8,4,2.12,,,,
CCOc1ccc(-c2nc3cc(-c4nc5cc(N6CCN(C)CC6)ccc5[nH]4)ccc3[nH]2)cc1,,2,,,29.8,24.1,,2,8,,16,4.25,> 50,,,
COc1ccc(-c2nc3cc(-c4nc5cc(N6CCN(C)CC6)ccc5[nH]4)ccc3[nH]2)cc1OC,,,,,,,,,,,,,,3.8,,
CN1CCN(c2ccc3[nH]c(-c4ccc5[nH]c(-c6ccc(O)cc6)nc5c4)nc3c2)CC1 [HOECHST 33258],,≥ 32,,,19.5,24.6,inactive,16,,,16,,22.9,,28.9,
C#CCOc1ccc(-c2nc3ccc(-c4nc5ccc(N6CCN(C)CC6)cc5[nH]4)cc3[nH]2)cc1,70,2,1,,5.5,22.9,,2,8,8,16,,,,,inactive
